Reference: ChEMBL document CHEMBL1275427, “Antimicrobial susceptibilities of geographically diverse clinical human isolates of Leptospira” (2008)

What was measured:
Assay type in all cases: functional
[1] = Antimicrobial activity against Leptospira interrogans serovar Icterohaemorrhagiae isolate 9 by broth microdilution method
Outline: (§1)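 Strains grown 7 days in EMJH medium at 30°C; inoculum counted by Petroff-Hausser chamber under dark-field microscopy and added at 2 × 10^6 organisms/ml. Twofold serial dilutions in EMJH, final 32.0 to 0.016 μg/ml (units/ml for penicillin), 96-well round-bottom plates, 30°C. alamarBlue added day 3; colour read day 5. MIC is lowest concentration without blue-to-pink change. Triplicate runs, median reported; L. interrogans Icterohaemorrhagiae quality control.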

[2] = Antimicrobial activity against Leptospira interrogans serovar Canicola isolate 11 by broth microdilution method; outline: as §1
[3] = Antimicrobial activity against Leptospira interrogans serovar Icterohaemorrhagiae isolate 10 by broth microdilution method; outline: as §1
Leptospira weilii [4] = assay: Antimicrobial activity against Leptospira weilii isolate 6 by broth microdilution method; outline: as §1
[5] = Antimicrobial activity against Leptospira interrogans serovar Pomona isolate 4 by broth microdilution method; outline: as §1
[6] = Antimicrobial activity against Leptospira interrogans serovar Bataviae isolate 1 by broth microdilution method; outline: as §1
[7] = Antimicrobial activity against Leptospira interrogans serovar Pomona isolate 12 by broth microdilution method; outline: as §1
Leptospira weilii [8] = assay: Antimicrobial activity against Leptospira weilii isolate 8 by broth microdilution method; outline: as §1
[9] = Antimicrobial activity against Leptospira interrogans serovar Icterohaemorrhagiae isolate 3 by broth microdilution method; outline: as §1
[10] = Antimicrobial activity against Leptospira interrogans serovar Grippotyphosa isolate 2 by broth microdilution method
Outline: (§2)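 Serial twofold dilutions in EMJH medium, final 32.0 to 0.016 μg/ml (units/ml for penicillin). Inoculum from 7-day EMJH cultures grown at 30°C, counted by Petroff-Hausser chamber under dark-field microscopy, added at 2 × 10^6 organisms/ml. Plates incubated at 30°C; alamarBlue added on day 3 and colour read on day 5. MIC is the lowest concentration without blue-to-pink change; median of triplicate runs.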

[11] = Antimicrobial activity against Leptospira interrogans isolate 7 by broth microdilution method; outline: as §2
[12] = tested on: Leptospira kirschneri serovar Grippotyphosa; assay: Antimicrobial activity against Leptospira kirschneri serovar Grippotyphosa isolate 13 by broth microdilution method; outline: as §2
[13] = Antimicrobial activity against Leptospira interrogans serovar Pyrogenes isolate 5 by broth microdilution method; outline: as §1
[14] = Leptospira interrogans, isolate 9, read-out: MIC
[15] = Leptospira interrogans, isolate 11, read-out: MIC
[16] = Leptospira interrogans, isolate 10, read-out: MIC
[17] = Leptospira weilii, isolate 6, read-out: MIC
[18] = Leptospira interrogans, isolate 4, read-out: MIC
[19] = Leptospira interrogans, isolate 1, read-out: MIC
[20] = Leptospira interrogans, isolate 12, read-out: MIC
[21] = Leptospira weilii, isolate 8, read-out: MIC
[22] = Leptospira interrogans, isolate 3, read-out: MIC
[23] = Leptospira interrogans, isolate 7, read-out: MIC
[24] = Leptospira kirschneri, isolate 13, read-out: MIC
[25] = Leptospira interrogans, isolate 5, read-out: MIC

Measured: MIC

CC1(C)S[C@@H]2[C@H](NC(=O)[C@H](N)c3ccccc3)C(=O)N2[C@H]1C(=O)O [AMPICILLIN]
< 0.016 µg/mL: [1]; [14] | [2]; [15] | [3]; [16] | Leptospira weilii [4]; [17] | [5]; [18] | [6]; [19] | [7]; [20] | Leptospira weilii [8]; [21] | [9]; [22] | [10] | [11]; [23] | [12]; [24] | [13]; [25]

CC[C@H]1OC(=O)[C@H](C)[C@@H](O[C@H]2C[C@@](C)(OC)[C@@H](O)[C@H](C)O2)[C@H](C)[C@@H](O[C@@H]2O[C@H](C)C[C@H](N(C)C)[C@H]2O)[C@](C)(O)C[C@@H](C)CN(C)[C@H](C)[C@@H](O)[C@]1(C)O [AZITHROMYCIN]
< 0.016 µg/mL: [1]; [14] | [2]; [15] | [3]; [16] | Leptospira weilii [4]; [17] | [5]; [18] | [6]; [19] | [7]; [20] | Leptospira weilii [8]; [21] | [9]; [22] | [10] | [11]; [23] | [12]; [24] | [13]; [25]

CO/N=C(\C(=O)N[C@@H]1C(=O)N2C(C(=O)[O-])=C(C[N+]3(C)CCCC3)CS[C@H]12)c1csc(N)n1 [CEFEPIME]
< 0.016 µg/mL: [1]; [14] | [2]; [15] | [3]; [16] | Leptospira weilii [4]; [17] | [5]; [18] | [6]; [19] | [7]; [20] | Leptospira weilii [8]; [21] | [9]; [22] | [10] | [11]; [23] | [12]; [24] | [13]; [25]

CO/N=C(\C(=O)N[C@@H]1C(=O)N2C(C(=O)O)=C(COC(C)=O)CS[C@H]12)c1csc(N)n1 [CEFOTAXIME]
< 0.016 µg/mL: [1]; [14] | [2]; [15] | [3]; [16] | [5]; [18] | [6]; [19] | [7]; [20] | [9]; [22] | [12]; [24] | [13]; [25]
0.03 µg/mL: Leptospira weilii [4]; [17] | Leptospira weilii [8]; [21] | [10] | [11]; [23]

CO/N=C(\C(=O)N[C@@H]1C(=O)N2C(C(=O)O)=C(CSc3nc(=O)c(O)nn3C)CS[C@H]12)c1csc(N)n1 [CEFTRIAXONE]
< 0.016 µg/mL: [1]; [14] | [3]; [16] | [7]; [20] | [9]; [22] | [12]; [24] | [13]; [25]
0.06 µg/mL: Leptospira weilii [4]; [17] | [5]; [18] | [10] | [11]; [23]
0.03 µg/mL: [2]; [15] | [6]; [19] | Leptospira weilii [8]; [21]

O=C(O)c1cn(C2CC2)c2cc(N3CCNCC3)c(F)cc2c1=O [CIPROFLOXACIN]
0.125 µg/mL: [1]; [14] | [3]; [16] | Leptospira weilii [4]; [17] | [6]; [19] | Leptospira weilii [8]; [21] | [9]; [22] | [10] | [11]; [23] | [13]; [25]
0.03 µg/mL: [12]; [24]
0.25 µg/mL: [5]; [18]
0.06 µg/mL: [2]; [15] | [7]; [20]

CC[C@H]1OC(=O)[C@H](C)[C@@H](O[C@H]2C[C@@](C)(OC)[C@@H](O)[C@H](C)O2)[C@H](C)[C@@H](O[C@@H]2O[C@H](C)C[C@H](N(C)C)[C@H]2O)[C@](C)(OC)C[C@@H](C)C(=O)[C@H](C)[C@@H](O)[C@]1(C)O [CLARITHROMYCIN]
< 0.016 µg/mL: [1]; [14] | [2]; [15] | [3]; [16] | Leptospira weilii [4]; [17] | [5]; [18] | [6]; [19] | [7]; [20] | Leptospira weilii [8]; [21] | [9]; [22] | [10] | [11]; [23] | [12]; [24] | [13]; [25]

C[C@H]1c2cccc(O)c2C(=O)C2=C(O)[C@]3(O)C(=O)C(C(N)=O)=C(O)[C@@H](N(C)C)[C@@H]3[C@@H](O)[C@@H]21.O [DOXYCYCLINE]
0.06 µg/mL: [2]; [15] | [7]; [20]
1 µg/mL: [6]; [19] | [10] | [13]; [25]
0.25 µg/mL: [1]; [14] | [11]; [23]
< 0.016 µg/mL: [12]; [24]
2 µg/mL: [5]; [18] | [9]; [22]
0.5 µg/mL: [3]; [16] | Leptospira weilii [4]; [17] | Leptospira weilii [8]; [21]

C[C@H]1COc2c(N3CCN(C)CC3)c(F)cc3c(=O)c(C(=O)O)cn1c23.C[C@H]1COc2c(N3CCN(C)CC3)c(F)cc3c(=O)c(C(=O)O)cn1c23.O [LEVOFLOXACIN]
0.06 µg/mL: Leptospira weilii [4]; [17] | [6]; [19] | [9]; [22] | [10] | [11]; [23] | [13]; [25]
< 0.016 µg/mL: [7]; [20] | [12]; [24]
0.03 µg/mL: [2]; [15]
0.125 µg/mL: [1]; [14] | [3]; [16] | [5]; [18] | Leptospira weilii [8]; [21]

COc1c(N2C[C@@H]3CCCN[C@@H]3C2)c(F)cc2c(=O)c(C(=O)O)cn(C3CC3)c12 [MOXIFLOXACIN]
< 0.016 µg/mL: [7]; [20]
0.03 µg/mL: [2]; [15] | [12]; [24]
0.125 µg/mL: [1]; [14] | [3]; [16] | [5]; [18] | Leptospira weilii [8]; [21]
0.06 µg/mL: Leptospira weilii [4]; [17] | [6]; [19] | [9]; [22] | [10] | [11]; [23] | [13]; [25]

CC1(C)S[C@@H]2[C@H](NC(=O)Cc3ccccc3)C(=O)N2[C@H]1C(=O)O [PENICILLIN G]
0.125 U/ml: [12]
<0.016 U/ml: [1] | [3] | [6] | [9] | [13]
0.25 U/ml: [2]
0.03 U/ml: Leptospira weilii [4]
0.06 U/ml: [5] | [7] | Leptospira weilii [8] | [11]

CN(C)[C@@H]1C(O)=C(C(N)=O)C(=O)[C@@]2(O)C(O)=C3C(=O)c4c(O)cccc4[C@@](C)(O)[C@H]3C[C@@H]12 [TETRACYCLINE]
0.5 µg/mL: [3]; [16] | Leptospira weilii [8]; [21]
0.125 µg/mL: [2]; [15] | [7]; [20]
4 µg/mL: [9]; [22] | [13]; [25]
1 µg/mL: [1]; [14] | Leptospira weilii [4]; [17] | [6]; [19] | [10] | [11]; [23]
< 0.016 µg/mL: [12]; [24]
2 µg/mL: [5]; [18]
